Here are results for five compounds from ChEMBL document CHEMBL3108749, “Discovery of a non-estrogenic irreversible inhibitor of 17β-hydroxysteroid dehydrogenase type 1 from 3-substituted-16β-(m-carbamoylbenzyl)-estradiol derivatives” (J Med Chem, 2014).

Each structure is given as a SMILES string. Calls of active or inactive are those of the source. The rule behind the calls is not given here.

One may read the IC50 as the concentration that inhibits the measured activity by half. What is called inhibition is the change of the read-out against control, counted positive when it falls.

Experiment [1] concerns the target T1, 17-beta-hydroxysteroid dehydrogenase type 1 (Homo sapiens, UniProt P14061).
T1 sequence (P14061 whole entry): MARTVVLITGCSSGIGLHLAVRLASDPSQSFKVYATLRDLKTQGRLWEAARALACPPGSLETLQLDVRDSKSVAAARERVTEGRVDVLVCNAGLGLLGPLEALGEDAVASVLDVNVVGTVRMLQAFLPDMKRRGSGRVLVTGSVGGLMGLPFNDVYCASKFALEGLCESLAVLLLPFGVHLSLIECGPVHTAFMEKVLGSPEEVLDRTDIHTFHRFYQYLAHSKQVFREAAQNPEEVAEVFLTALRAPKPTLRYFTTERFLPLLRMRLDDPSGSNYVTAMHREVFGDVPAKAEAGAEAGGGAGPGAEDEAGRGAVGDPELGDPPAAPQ
Description: Inhibition of 17-beta HSD1 in human T47D cells assessed as transformation of [14C]E1 to [14C]E2 after 24 hrs by thin layer chromatography. It counts as cell-based. In short, it runs like this: (§1)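 Intact T-47D cells in RPMI with insulin (50 ng/mL) and 5% dextran-charcoal-treated FBS. After 24 h, inhibitor (from EtOH stock) added at 0.1 or 1 μM for screening or 1 nM–10 μM for IC50, with [14C]-E1 (60 nM), for 24 h. Ether extraction, TLC (toluene/acetone 4:1). IC50 = concentration halving E1→E2 conversion; triplicates, at least two experiments.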

Experiment [2] relates to T47D. Description: Cytotoxicity against human estrogen-starved estrogen-sensitive T47D cells assessed as cell growth at 1 uM after 7 days by MTS assay relative to control. It counts as functional. The following applies: 168 h, read-out: Activity. In short, it runs like this: (§2)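 MCF-7 (DMEM-F12) or T-47D (RPMI) cells are kept in medium with insulin (50 ng/mL) and 5% dextran-coated charcoal-treated FBS, seeded at 3000 cells/well. After 48 h, medium is replaced with medium containing compound, renewed every two days, and cells grow seven days. Growth is read by CellTiter 96 aqueous (MTS) assay as % proliferation vs basal control (0%). Scored −/+/++/+++ bands.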
(In general: Tetrazolium dyes change colour on reduction, which living cells bring about.)

The subject of experiment [3] is T47D. Description: Cytotoxicity against human estrogen-starved estrogen-sensitive T47D cells assessed as cell growth at 0.1 uM after 7 days by MTS assay relative to control. It counts as functional. The following applies: 168 h, read-out: Activity. In short, it runs like this:
as §2

Experiment [4] has as its target T2, 17-beta-hydroxysteroid dehydrogenase type 1 (Homo sapiens) (UniProt P14061).
T2 sequence (whole entry): T1 sequence (P14061 whole entry)
Description: Inhibition of 17-beta HSD1 in human T47D cells assessed as transformation of [14C]E1 to [14C]E2 at 0.1 uM after 24 hrs by thin layer chromatography. It counts as cell-based. In short, it runs like this:
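T-47D cells (endogenous 17β-HSD1) are seeded at 3000 cells/well in RPMI with insulin (50 ng/mL) and 5% charcoal-stripped FBS. After 24 h, compound (from EtOH stock, 0.1 μM final) is added with [14C]-E1 (60 nM) for 24 h. Steroids are extracted into diethyl ether, separated by silica TLC (toluene/acetone 4:1) and quantified. Mean ± SD of ≥2 independent experiments in triplicate.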

Experiment [5] deals with T3, 3-keto-steroid reductase/17-beta-hydroxysteroid dehydrogenase 7 (Homo sapiens) (UniProt P56937).
T3 sequence (whole entry): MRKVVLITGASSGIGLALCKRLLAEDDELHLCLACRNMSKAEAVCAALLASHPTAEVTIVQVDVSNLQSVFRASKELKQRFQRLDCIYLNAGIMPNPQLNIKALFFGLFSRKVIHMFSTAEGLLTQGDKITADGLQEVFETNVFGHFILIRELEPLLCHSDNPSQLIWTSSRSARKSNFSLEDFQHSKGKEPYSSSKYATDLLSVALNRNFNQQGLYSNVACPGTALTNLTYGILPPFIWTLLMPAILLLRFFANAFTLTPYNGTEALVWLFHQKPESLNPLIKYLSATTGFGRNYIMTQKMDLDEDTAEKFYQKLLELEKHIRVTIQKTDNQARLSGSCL
Description: Inhibition of 17-beta HSD7 (unknown origin) transfected in HEK293 cells using [14C]E1 as substrate at 10 uM. It counts as cell-based. In short, it runs like this: (§3)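 Stably transfected HEK-293 cells in stripped-serum MEM with G418 and insulin, seeded 48 h. Then treated with compound in DMSO (<0.5% final) plus 60 nM substrate: [14C]-E2 for 17β-HSD2, [14C]-E1 for 17β-HSD7 and 17β-HSD12. Stopped at 12–25% substrate conversion; ether extraction, TLC, radiolabel quantification; triplicates, at least two experiments.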

In another experiment the target is Cytochrome P450 3A4 (Homo sapiens, UniProt P08684). Description: Inhibition of CYP3A4 (unknown origin) by fluorescence assay. The experiment is classed as ADME. An outline of the steps:
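Commercial CYP3A4 kit with dibenzylfluorescein as substrate, read by fluorescence of its enzymatic product. Compound dissolved in DMSO/acetonitrile (5:95). IC50 from means of at least two experiments in triplicate.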

The target in experiment [6] is T4, Very-long-chain 3-oxoacyl-CoA reductase (Homo sapiens) (UniProt Q53GQ0).
T4 sequence (whole entry): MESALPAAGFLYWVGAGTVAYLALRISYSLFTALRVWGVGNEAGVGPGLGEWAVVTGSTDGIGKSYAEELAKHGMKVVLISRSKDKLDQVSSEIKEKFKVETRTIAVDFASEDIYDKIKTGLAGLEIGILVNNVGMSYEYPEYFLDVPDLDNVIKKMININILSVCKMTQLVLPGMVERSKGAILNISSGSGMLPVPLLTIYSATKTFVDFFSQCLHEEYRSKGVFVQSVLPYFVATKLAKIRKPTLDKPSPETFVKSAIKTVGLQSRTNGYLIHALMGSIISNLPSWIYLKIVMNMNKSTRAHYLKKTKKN
Description: Inhibition of 17-beta HSD12 (unknown origin) transfected in HEK293 cells using [14C]E1 as substrate at 10 uM. The experiment is classed as cell-based. In short, it runs like this:
as §3

Experiment [7] has as its target T5, 17-beta-hydroxysteroid dehydrogenase type 2 (Homo sapiens) (UniProt P37059).
T5 sequence (whole entry): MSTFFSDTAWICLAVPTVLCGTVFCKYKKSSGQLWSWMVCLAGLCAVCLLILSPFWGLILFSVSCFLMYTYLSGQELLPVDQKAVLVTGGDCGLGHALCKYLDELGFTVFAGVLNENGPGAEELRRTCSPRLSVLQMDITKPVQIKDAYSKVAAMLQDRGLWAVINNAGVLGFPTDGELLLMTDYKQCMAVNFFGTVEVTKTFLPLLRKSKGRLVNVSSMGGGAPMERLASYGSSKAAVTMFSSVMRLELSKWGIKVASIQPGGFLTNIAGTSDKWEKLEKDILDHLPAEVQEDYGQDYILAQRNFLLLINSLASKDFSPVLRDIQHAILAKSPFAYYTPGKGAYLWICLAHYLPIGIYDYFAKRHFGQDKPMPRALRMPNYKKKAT
Description: Inhibition of 17-beta HSD2 (unknown origin) transfected in HEK293 cells using [14C]E2 as substrate at 10 uM. The experiment is classed as cell-based. In short, it runs like this: as §3

The test system of experiment [8] is MCF7. Description: Cytotoxicity against human estrogen-starved estrogen-sensitive MCF7 cells assessed as cell growth at 1 uM after 7 days by MTS assay relative to control. The settings on record: MCF7, 168 h, read-out: Activity. The experiment is classed as functional. In short, it runs like this:
as §2

The test system of experiment [9] is MCF7. Description: Cytotoxicity against human estrogen-starved estrogen-sensitive MCF7 cells assessed as cell growth at 0.1 uM after 7 days by MTS assay relative to control. It counts as functional. The following applies: MCF7, 168 h, read-out: Activity. In short, it runs like this: as §2
For experiment [10], the target named is T2, 17-beta-hydroxysteroid dehydrogenase type 1 (Homo sapiens). Description: Competitive inhibition of 17-beta HSD1 (unknown origin) using [14C]E1/E1 as substrate assessed as transformation of [14C]E1 to [14C]E2 at 0.1 to 0.5 uM after 45 mins by thin layer chromatography. An outline of the steps:
(§4)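 Purified 17β-HSD1 in buffer (100 mM Tris, 20% glycerol, 0.2 mg/mL BSA, 2 mM EDTA) with 1 mM NADPH, preincubated at 37 °C with inhibitor (0, 100 or 500 nM), with or without unlabeled E1 (500 nM), over varying times. Then diluted 1:20 with [14C]-E1 (60 nM final), 45 min at 37 °C. Ether extraction, TLC, radiolabel quantification; activity as % of initial; triplicate.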

The target is the same in experiment [11]. Description: Irreversible inhibition of 17-beta HSD1 (unknown origin) using [14C]E1 as substrate at 0.1 to 0.5 uM after 45 mins by thin layer chromatography. An outline of the steps: as §4
Experiment [12] has the same target. Description: Inhibition of 17-beta HSD1 (unknown origin) using [14C]E1 as substrate at 0.1 to 0.5 uM by thin layer chromatography. The following applies: TDE = time-dependent effect. An outline of the steps: as §4
Experiment [13] addresses T1, 17-beta-hydroxysteroid dehydrogenase type 1. Description: Inhibition of 17-beta HSD1 in human T47D cells. It counts as cell-based. In short, it runs like this:
as §1

Sequence of Cytochrome P450 3A4 (P08684 whole entry): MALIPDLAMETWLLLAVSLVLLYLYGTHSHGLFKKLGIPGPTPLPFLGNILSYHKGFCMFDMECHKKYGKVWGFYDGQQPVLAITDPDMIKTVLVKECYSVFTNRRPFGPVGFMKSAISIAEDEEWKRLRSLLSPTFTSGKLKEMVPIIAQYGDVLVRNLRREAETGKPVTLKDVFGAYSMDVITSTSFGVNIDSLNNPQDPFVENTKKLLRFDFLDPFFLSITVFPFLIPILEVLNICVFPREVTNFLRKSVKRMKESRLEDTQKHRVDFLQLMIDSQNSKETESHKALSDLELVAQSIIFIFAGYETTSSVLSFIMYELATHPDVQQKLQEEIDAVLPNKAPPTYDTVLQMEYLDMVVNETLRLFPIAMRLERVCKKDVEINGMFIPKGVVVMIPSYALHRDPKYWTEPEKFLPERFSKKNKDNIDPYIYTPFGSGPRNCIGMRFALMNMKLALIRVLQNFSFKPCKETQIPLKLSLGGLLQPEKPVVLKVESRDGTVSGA

Consider `C[C@]12CC[C@@H]3c4ccc(OCCBr)cc4CC[C@H]3[C@@H]1C[C@H](Cc1cccc(C(N)=O)c1)[C@@H]2O`, for which the IC50 in [1] is 0.172 µM. Moreover, the % proliferation above basal control (0% = control) at 1 µM in the experiment on T47D [2] was determined as 0%. Also, the percent proliferation above basal control at 0.1 µM in the experiment with T47D [3] stood at 0%. In addition, in experiment [4], the inhibition amounted to 37%.

Consider `CCCCCCCN(C)[C@H]1CC[C@H]2C3CC[C@H]4NC(=O)CC[C@]4(C)[C@H]3CC[C@]12C` (stereo partly specified), for which the inhibition in [5] stood at 81%.

On Cytochrome P450 3A4, `C[C@]12CC[C@@H]3c4ccc(O)cc4CC[C@H]3[C@@H]1C[C@H](Cc1cccc(C(N)=O)c1)[C@@H]2O` had an IC50 of 1.5 µM. The inhibition in experiment [6] worked out at 6%; in experiment [5], 0%; in experiment [7] it was 0%; in [4], 72%. In the experiment on MCF7 [8], the percent proliferation above basal control at 1 µM was greater than 30%. The percent proliferation above basal control at 0.1 µM in the experiment with MCF7 [9] is greater than 30%.

On to `C[C@]12CC[C@@H]3c4ccc(CCBr)cc4CC[C@H]3[C@@H]1C[C@H](Cc1cccc(C(N)=O)c1)[C@@H]2O`, for which the inhibition entry in [10] and in experiment [11] was “Active” in each case. For the same compound, the inhibition result in [12] was “tde”; in experiment [6] it was 34%; in experiment [5], 9%; in [7] it was 7%. Moreover, the IC50 was found to be 3.9 µM against Cytochrome P450 3A4 and 0.097 µM in experiment [13]. Moreover, in the experiment on MCF7 [8], the percent proliferation above basal control at 1 µM was 0%. The percent proliferation above basal control at 0.1 µM with MCF7 [9] was determined as 0%.

`C[C@]12CC[C@@H]3c4ccc(CCCBr)cc4CC[C@H]3[C@@H]1C[C@H](Cc1cccc(C(N)=O)c1)[C@@H]2O`: the IC50 in [1] was found to be 0.153 µM. In addition, the % proliferation above basal control (0% = control) at 1 µM in the experiment with T47D [2] was determined as 0%. In the experiment with T47D [3], the percent proliferation above basal control at 0.1 µM was 0%. In experiment [4], the inhibition was determined as 41%.
